According to ChEMBL document CHEMBL4689842, “EUbOPEN Chemogenomics Library wave 1” (2021):

Assays:
Assay type in all cases: toxicity, cell-based
HEK-293T = experiment: Incucyte cell viability with HEK293T; details: human, 10 µM, compound concentration 10 uM; further: filed as whole numbers so only -1 and 0 and 1 occur
U2OS [1] = experiment: Multiplex assay against U2OS; details: human
Outline: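 Hoechst33342, BioTracker Green Microtubule Cytoskeleton Dye, MitoTracker Red and Annexin V Alexa Fluor 680 were added to live cells at seeding, and imaging on a CQ1 microscope at 37°C and 5% CO2 followed compound addition. Gating by CellPathfinder machine learning separated cells into Hoechst high-intensity objects or normal cells, then normal cells into healthy, pyknosed or fragmented nuclei, then pyknosed cells into mitotic or apoptotic. Per cents of healthy-nucleus cells are reported for the tubulin, mitochondrial-mass and membrane-permeability phenotypes.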

U2OS [2] = experiment: Incucyte cell viability with U2OS; details: human, 10 µM, compound concentration 10 uM; further: filed as whole numbers so only -1 and 0 and 1 occur
Fibroblast = experiment: Incucyte cell viability with human fibroblast; details: 10 µM, compound concentration 10 uM; further: filed as whole numbers so only -1 and 0 and 1 occur
[3] = 6 h, replicate number 1, timepoint 6 hours
[4] = 12 h, replicate number 1, timepoint 12 hours
[5] = 18 h, replicate number 1, timepoint 18 hours
[6] = 24 h, replicate number 1, timepoint 24 hours
[7] = 12 h, 1 µM, compound concentration 1 uM, replicate 1
[8] = 12 h, 1 µM, compound concentration 1 uM, replicate 2
[9] = 12 h, 10 µM, compound concentration 10 uM, replicate 1
[10] = 12 h, 10 µM, compound concentration 10 uM, replicate 2
[11] = 24 h, 1 µM, compound concentration 1 uM, replicate 1
[12] = 24 h, 1 µM, compound concentration 1 uM, replicate 2
[13] = 24 h, 10 µM, compound concentration 10 uM, replicate 1
[14] = 24 h, 10 µM, compound concentration 10 uM, replicate 2
[15] = 48 h, 1 µM, compound concentration 1 uM, replicate 1
[16] = 48 h, 1 µM, compound concentration 1 uM, replicate 2
[17] = 48 h, 10 µM, compound concentration 10 uM, replicate 1
[18] = 48 h, 10 µM, compound concentration 10 uM, replicate 2
[19] = 0 h, replicate number 1, timepoint 0 hours
[20] = 6 h, replicate number 2, timepoint 6 hours

CC(C)c1cc(Nc2nc(N3CCC[C@H](N)C3)ncc2C(N)=O)cc(C(C)C)n1
Growth Rate (HEK-293T; [3]): 0
Growth Rate (HEK-293T; [4]): 0
Growth Rate (HEK-293T; [5]): 0
Growth Rate (HEK-293T; [6]): 0
Population Apoptotic (%) (U2OS [1]; [7]): 51%
Population Fragmented Nuclei (%) (U2OS [1]; [7]): 8%
Population Healthy Nuclei (%) (U2OS [1]; [7]): 67%
Population Hoechst High Intensity Objects (%) (U2OS [1]; [7]): 5%
Population Membrane Permeable-Phenotype (%) (U2OS [1]; [7]): 22%
Population Mitochondria Different-Phenotype (%) (U2OS [1]; [7]): 89%
Population Mitotic Cells (%) (U2OS [1]; [7]): 48%
Population Normal (%) (U2OS [1]; [7]): 94%
Population Pyknosed Nuclei (%) (U2OS [1]; [7]): 23%
Population Tubulin-Different-Phenotype (%) (U2OS [1]; [7]): 100%
Total Cell Count (U2OS [1]; [7]): 201
Population Apoptotic (%) (U2OS [1]; [8]): 44%
Population Fragmented Nuclei (%) (U2OS [1]; [8]): 12%
Population Healthy Nuclei (%) (U2OS [1]; [8]): 75%
Population Hoechst High Intensity Objects (%) (U2OS [1]; [8]): 9%
Population Membrane Permeable-Phenotype (%) (U2OS [1]; [8]): 16%
Population Mitochondria Different-Phenotype (%) (U2OS [1]; [8]): 92%
Population Mitotic Cells (%) (U2OS [1]; [8]): 55%
Population Normal (%) (U2OS [1]; [8]): 90%
Population Pyknosed Nuclei (%) (U2OS [1]; [8]): 12%
Population Tubulin-Different-Phenotype (%) (U2OS [1]; [8]): 96%
Total Cell Count (U2OS [1]; [8]): 82
Population Apoptotic (%) (U2OS [1]; [9]): 64%
Population Fragmented Nuclei (%) (U2OS [1]; [9]): 23%
Population Healthy Nuclei (%) (U2OS [1]; [9]): 39%
Population Hoechst High Intensity Objects (%) (U2OS [1]; [9]): 4%
Population Membrane Permeable-Phenotype (%) (U2OS [1]; [9]): 88%
Population Mitochondria Different-Phenotype (%) (U2OS [1]; [9]): 98%
Population Mitotic Cells (%) (U2OS [1]; [9]): 35%
Population Normal (%) (U2OS [1]; [9]): 95%
Population Pyknosed Nuclei (%) (U2OS [1]; [9]): 37%
Total Cell Count (U2OS [1]; [9]): 161
Population Apoptotic (%) (U2OS [1]; [10]): 65%
Population Fragmented Nuclei (%) (U2OS [1]; [10]): 19%
Population Healthy Nuclei (%) (U2OS [1]; [10]): 31%
Population Hoechst High Intensity Objects (%) (U2OS [1]; [10]): 14%
Population Membrane Permeable-Phenotype (%) (U2OS [1]; [10]): 100%
Population Mitochondria Different-Phenotype (%) (U2OS [1]; [10]): 93%
Population Mitotic Cells (%) (U2OS [1]; [10]): 34%
Population Normal (%) (U2OS [1]; [10]): 85%
Population Pyknosed Nuclei (%) (U2OS [1]; [10]): 48%
Population Tubulin-Different-Phenotype (%) (U2OS [1]; [10]): 100%
Total Cell Count (U2OS [1]; [10]): 55
Population Apoptotic (%) (U2OS [1]; [11]): 57%
Population Fragmented Nuclei (%) (U2OS [1]; [11]): 9%
Population Healthy Nuclei (%) (U2OS [1]; [11]): 61%
Population Hoechst High Intensity Objects (%) (U2OS [1]; [11]): 6%
Population Membrane Permeable-Phenotype (%) (U2OS [1]; [11]): 22%
Population Mitochondria Different-Phenotype (%) (U2OS [1]; [11]): 90%
Population Mitotic Cells (%) (U2OS [1]; [11]): 42%
Population Normal (%) (U2OS [1]; [11]): 93%
Population Pyknosed Nuclei (%) (U2OS [1]; [11]): 29%
Population Tubulin-Different-Phenotype (%) (U2OS [1]; [11]): 98%
Total Cell Count (U2OS [1]; [11]): 206
Population Apoptotic (%) (U2OS [1]; [12]): 26%
Population Fragmented Nuclei (%) (U2OS [1]; [12]): 10%
Population Healthy Nuclei (%) (U2OS [1]; [12]): 68%
Population Hoechst High Intensity Objects (%) (U2OS [1]; [12]): 5%
Population Membrane Permeable-Phenotype (%) (U2OS [1]; [12]): 30%
Population Mitochondria Different-Phenotype (%) (U2OS [1]; [12]): 96%
Population Mitotic Cells (%) (U2OS [1]; [12]): 73%
Population Normal (%) (U2OS [1]; [12]): 94%
Population Pyknosed Nuclei (%) (U2OS [1]; [12]): 20%
Population Tubulin-Different-Phenotype (%) (U2OS [1]; [12]): 94%
Total Cell Count (U2OS [1]; [12]): 77
Population Apoptotic (%) (U2OS [1]; [13]): 74%
Population Fragmented Nuclei (%) (U2OS [1]; [13]): 32%
Population Hoechst High Intensity Objects (%) (U2OS [1]; [13]): 9%
Population Membrane Permeable-Phenotype (%) (U2OS [1]; [13]): 97%
Population Mitochondria Different-Phenotype (%) (U2OS [1]; [13]): 100%
Population Mitotic Cells (%) (U2OS [1]; [13]): 25%
Population Normal (%) (U2OS [1]; [13]): 90%
Population Pyknosed Nuclei (%) (U2OS [1]; [13]): 44%
Population Tubulin-Different-Phenotype (%) (U2OS [1]; [13]): 97%
Total Cell Count (U2OS [1]; [13]): 167
Population Apoptotic (%) (U2OS [1]; [14]): 84%
Population Fragmented Nuclei (%) (U2OS [1]; [14]): 23%
Population Healthy Nuclei (%) (U2OS [1]; [14]): 23%
Population Hoechst High Intensity Objects (%) (U2OS [1]; [14]): 17%
Population Membrane Permeable-Phenotype (%) (U2OS [1]; [14]): 100%
Population Mitochondria Different-Phenotype (%) (U2OS [1]; [14]): 90%
Population Mitotic Cells (%) (U2OS [1]; [14]): 16%
Population Normal (%) (U2OS [1]; [14]): 82%
Population Pyknosed Nuclei (%) (U2OS [1]; [14]): 53%
Population Tubulin-Different-Phenotype (%) (U2OS [1]; [14]): 100%
Total Cell Count (U2OS [1]; [14]): 57
Population Apoptotic (%) (U2OS [1]; [15]): 54%
Population Fragmented Nuclei (%) (U2OS [1]; [15]): 17%
Population Healthy Nuclei (%) (U2OS [1]; [15]): 45%
Population Hoechst High Intensity Objects (%) (U2OS [1]; [15]): 7%
Population Membrane Permeable-Phenotype (%) (U2OS [1]; [15]): 26%
Population Mitochondria Different-Phenotype (%) (U2OS [1]; [15]): 83%
Population Mitotic Cells (%) (U2OS [1]; [15]): 45%
Population Normal (%) (U2OS [1]; [15]): 92%
Population Pyknosed Nuclei (%) (U2OS [1]; [15]): 37%
Population Tubulin-Different-Phenotype (%) (U2OS [1]; [15]): 94%
Total Cell Count (U2OS [1]; [15]): 249
Population Apoptotic (%) (U2OS [1]; [16]): 52%
Population Fragmented Nuclei (%) (U2OS [1]; [16]): 14%
Population Healthy Nuclei (%) (U2OS [1]; [16]): 60%
Population Hoechst High Intensity Objects (%) (U2OS [1]; [16]): 3%
Population Membrane Permeable-Phenotype (%) (U2OS [1]; [16]): 46%
Population Mitochondria Different-Phenotype (%) (U2OS [1]; [16]): 88%
Population Mitotic Cells (%) (U2OS [1]; [16]): 47%
Population Normal (%) (U2OS [1]; [16]): 96%
Population Pyknosed Nuclei (%) (U2OS [1]; [16]): 25%
Population Tubulin-Different-Phenotype (%) (U2OS [1]; [16]): 96%
Total Cell Count (U2OS [1]; [16]): 86
Population Apoptotic (%) (U2OS [1]; [17]): 89%
Population Fragmented Nuclei (%) (U2OS [1]; [17]): 36%
Population Healthy Nuclei (%) (U2OS [1]; [17]): 5%
Population Hoechst High Intensity Objects (%) (U2OS [1]; [17]): 15%
Population Membrane Permeable-Phenotype (%) (U2OS [1]; [17]): 100%
Population Mitochondria Different-Phenotype (%) (U2OS [1]; [17]): 100%
Population Mitotic Cells (%) (U2OS [1]; [17]): 10%
Population Normal (%) (U2OS [1]; [17]): 84%
Population Pyknosed Nuclei (%) (U2OS [1]; [17]): 58%
Population Tubulin-Different-Phenotype (%) (U2OS [1]; [17]): 100%
Total Cell Count (U2OS [1]; [17]): 155
Population Apoptotic (%) (U2OS [1]; [18]): 95%
Population Fragmented Nuclei (%) (U2OS [1]; [18]): 34%
Population Healthy Nuclei (%) (U2OS [1]; [18]): 9%
Population Hoechst High Intensity Objects (%) (U2OS [1]; [18]): 26%
Population Mitotic Cells (%) (U2OS [1]; [18]): 4%
Population Normal (%) (U2OS [1]; [18]): 73%
Population Pyknosed Nuclei (%) (U2OS [1]; [18]): 56%
Total Cell Count (U2OS [1]; [18]): 56
Growth Rate (U2OS [2]; [19]): 1
Growth Rate (U2OS [2]; 0 h, replicate number 2, timepoint 0 hours): 0
Growth Rate (U2OS [2]; [3]): 0
Growth Rate (U2OS [2]; [20]): 1
Growth Rate (U2OS [2]; [4]): 0
Growth Rate (U2OS [2]; [5]): 0
Growth Rate (U2OS [2]; [6]): 0
Growth Rate (Fibroblast; [19]): 0
Growth Rate (Fibroblast; [3]): 1
Growth Rate (Fibroblast; [20]): 0
Growth Rate (Fibroblast; [4]): 1
Growth Rate (Fibroblast; 12 h, replicate number 2, timepoint 12 hours): 0
Growth Rate (Fibroblast; [5]): 0
Growth Rate (Fibroblast; [6]): 0
